Laboratory results as given in ChEMBL document CHEMBL1144782, “Isoindolo[2,1-a]quinoxaline derivatives, novel potent antitumor agents with dual inhibition of tubulin polymerization and topoisomerase I” (2008).
Active and inactive are the calls of the source. The rule behind the calls is not given here.

How the values were obtained:
[1] = molecular target: Tubulin (Sus scrofa) (UniProt P02554+P02550); assay: Inhibition of pig brain tubulin polymerization at 5 uM
[2] = test system: OVCAR-3; assay: Antitumor activity against human OVCAR-3 cells; type: functional
Summary of the method: (§1)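 Run by the NCI in its in vitro disease-oriented screen of about 60 human tumour cell lines. For each line it reports pGI50 (50% net growth inhibition), pTGI (total growth inhibition) and pLC50 (50% net cell death), each as –log molar concentration. Where an effect was not reached within the tested range, the highest tested concentration was used.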

[3] = test system: Jurkat; assay: Cell cycle arrest in human Jurkat cells at mitosis at 0.5 uM after 24 hrs; type: functional
Summary of the method: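 Exponentially growing Jurkat cells were exposed for 24 h, then pelleted at 400g for 5 min. Hypotonic KCl (75 mM, 4 °C) was applied for 20 min, followed by methanol–acetic acid (3:1) fixation and Giemsa staining. 400 cells per treatment were scored microscopically; mitotic index is the fraction with mitotic figures. Three independent experiments, mean ± SEM.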

[4] = test system: CCRF-CEM; assay: Growth inhibition of human CEM cells after 72 hrs by MTT assay; type: functional
Summary of the method: (§2)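 Growth inhibition by MTT after 72 h incubation. Resistant sublines: LoVoDoxo and MCF-7 MDR were kept in 0.1 µg/mL doxorubicin; CEMVbl-100 was selected against vinblastine. GI50 given as mean ± SEM of three independent experiments. Resistance index is resistant-line GI50 over parental GI50.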

[5] = test system: OVCAR-5; assay: Antitumor activity against human OVCAR5 cells; type: functional; summary of the method: as §1
[6] = test system: MCF7; assay: Cell viability against human MCF7 cells at 10 uM; type: functional
[7] = test system: A549; assay: Disruption of tubulin network in human A549 cells assessed as disaggregation of microtubules at 2.5 uM […]; type: functional, cell-based
[8] = test system: HCT-15; assay: Antitumor activity against human HCT15 cells; type: functional; summary of the method: as §1
[9] = test system: LoVo; assay: Resistance index, Ratio of GI50 for human doxorubicin-resistant LoVo cells to GI50 for human LoVo cells; type: functional; summary of the method: as §2
[10] = test system: SK-MEL-5; assay: Antitumor activity against human SKMEL5 cells; type: functional; summary of the method: as §1
[11] = test system: Jurkat; assay: Induction of apoptosis in human Jurkat cells assessed as activation of caspase 9 after 24 hrs by flow cytometry; type: functional, cell-based
Summary of the method: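 Jurkat cells were exposed (500 nM) for 24 h, then harvested and incubated in HBSS with cell-permeable FITC-DEVD-fmk (caspase-3) or FITC-[…]-fmk (caspase-9) for 1 h at 37 °C. After washing, cells were read by flow cytometry on FL-1. Results are fold increase over control.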

[12] = test system: HCC 2998; assay: Antitumor activity against human HCC2998 cells; type: functional; summary of the method: as §1
[13] = test system: SR; assay: Antitumor activity against human SR cells; type: functional
Summary of the method: (§3)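 NCI 60-cell-line screen. Parameters were GI50 (50% net growth inhibition), TGI and LC50, each reported as –log molar concentration. Where an effect was not reached within the tested range, the highest tested concentration was used in the calculation.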

[14] = test system: BT-549; assay: Antitumor activity against human BT549 cells; type: functional; summary of the method: as §1
[15] = test system: SF-539; assay: Antitumor activity against human SF539 cells; type: functional; summary of the method: as §1
[16] = test system: T47D; assay: Antitumor activity against human T47D cells; type: functional; summary of the method: as §3
[17] = test system: Jurkat; assay: Cell cycle arrest in human Jurkat cells assessed as accumulation at G1 phase at 125 nM after 24 hrs by flow cytometry; type: functional
Summary of the method: (§4)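 Exponentially growing Jurkat cells (5 × 105) were exposed to compound for 24 h. Cells were then fixed in ice-cold 70% ethanol, lysed with RNase A-containing buffer and stained with propidium iodide. DNA-content histograms from flow cytometry gave G1, S and G2/M fractions.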

[18] = test system: NCI-H460; assay: Antitumor activity against human NCI-H460 cells; type: functional; summary of the method: as §1
[19] = test system: RPMI-8226; assay: Antitumor activity against human RPMI8226 cells; type: functional; summary of the method: as §1
[20] = test system: NCI-H23; assay: Antitumor activity against human NCI-H23 cells; type: functional; summary of the method: as §1
[21] = test system: ACHN; assay: Antitumor activity against human ACHN cells; type: functional; summary of the method: as §1
[22] = test system: HCT-116; assay: Antitumor activity against human HCT116 cells; type: functional; summary of the method: as §1
[23] = test system: Hs-578T; assay: Antitumor activity against human HS578T cells; type: functional; summary of the method: as §1
[24] = test system: Jurkat; assay: Cell cycle arrest in human Jurkat cells assessed as accumulation at S phase at 32 nM after 24 hrs by flow cytometry; type: functional; summary of the method: as §4
[25] = test system: SF-268; assay: Cell viability against human SF268 cells at 10 uM; type: functional
[26] = test system: SK-OV-3; assay: Antitumor activity against human SKOV3 cells; type: functional; summary of the method: as §1
[27] = test system: Jurkat; assay: Cell cycle arrest in human Jurkat cells assessed as accumulation at S phase at 500 nM after 24 hrs by flow cytometry; type: functional; summary of the method: as §4
[28] = test system: LoVo; assay: Growth inhibition of human LoVo cells after 72 hrs by MTT assay; type: functional; summary of the method: as §2
[29] = test system: NCI/ADR-RES; assay: Antitumor activity against human NCI/ADR-RES cells; type: functional; summary of the method: as §1
[30] = test system: DU-145; assay: Antitumor activity against human DU145 cells; type: functional; details: Homo sapiens, DU-145; read-out: Log LC50 (the source's name) (converted); summary of the method: as §1
[31] = test system: CCRF-CEM; assay: Resistance index, Ratio of GI50 for human vinblastine-resistant CEM cells to GI50 for human CEM cells; type: functional
[32] = test system: OVCAR-4; assay: Antitumor activity against human OVCAR4 cells; type: functional; summary of the method: as §1
[33] = test system: U-251; assay: Antitumor activity against human U251 cells; type: functional; summary of the method: as §3
[34] = test system: 786-0; assay: Antitumor activity against human 786-0 cells; type: functional; summary of the method: as §1
[35] = test system: Jurkat; assay: Cell cycle arrest in human Jurkat cells assessed as accumulation at G2/M phase at 250 nM after 24 hrs by flow cytometry; type: functional; summary of the method: as §4
[36] = test system: Jurkat; assay: Cell cycle arrest in human Jurkat cells assessed as accumulation at G2/M phase at 500 nM after 24 hrs by flow cytometry; type: functional; summary of the method: as §4
[37] = test system: Jurkat; assay: Cell cycle arrest in human Jurkat cells assessed as accumulation at G2/M phase at 62.5 nM after 24 hrs by flow cytometry; type: functional; summary of the method: as §4
[38] = read-out: Log LC50 (the source's name) (converted)

Chain of Tubulin (Sus scrofa) (P02550 whole entry, looked up): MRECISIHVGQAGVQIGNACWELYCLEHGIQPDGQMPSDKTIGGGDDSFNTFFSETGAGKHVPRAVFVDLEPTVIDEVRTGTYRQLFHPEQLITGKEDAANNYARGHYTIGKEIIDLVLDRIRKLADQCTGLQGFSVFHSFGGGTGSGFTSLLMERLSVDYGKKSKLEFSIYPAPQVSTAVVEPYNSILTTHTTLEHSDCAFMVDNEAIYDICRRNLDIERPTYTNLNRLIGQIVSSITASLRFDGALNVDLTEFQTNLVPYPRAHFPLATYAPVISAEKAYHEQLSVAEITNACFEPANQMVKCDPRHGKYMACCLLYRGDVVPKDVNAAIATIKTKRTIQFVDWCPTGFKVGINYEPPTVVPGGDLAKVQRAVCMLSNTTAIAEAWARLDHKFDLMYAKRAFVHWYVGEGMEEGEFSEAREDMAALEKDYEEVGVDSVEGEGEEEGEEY
Chain of Tubulin (Sus scrofa) (P02554 whole entry, looked up): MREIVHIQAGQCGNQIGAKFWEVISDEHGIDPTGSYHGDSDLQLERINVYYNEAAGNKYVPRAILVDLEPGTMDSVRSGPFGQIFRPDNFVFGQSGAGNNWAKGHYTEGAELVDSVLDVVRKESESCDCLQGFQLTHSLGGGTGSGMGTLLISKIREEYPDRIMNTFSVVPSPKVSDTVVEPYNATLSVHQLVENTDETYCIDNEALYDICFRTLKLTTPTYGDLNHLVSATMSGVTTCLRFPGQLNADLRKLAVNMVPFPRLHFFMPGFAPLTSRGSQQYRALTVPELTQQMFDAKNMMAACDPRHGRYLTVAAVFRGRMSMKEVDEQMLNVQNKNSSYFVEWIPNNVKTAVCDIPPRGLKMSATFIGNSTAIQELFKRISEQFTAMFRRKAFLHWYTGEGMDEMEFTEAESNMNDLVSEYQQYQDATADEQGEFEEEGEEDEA

## COc1ccc2c(c1)[nH]c(=O)c1c3ccccc3cn21
[1]
  Activity: Active
[2]
  GI50: 0.0224 µM
  LC50 (50% net cell death): 2.88 µM
[2]; read-out: pTGI (converted)
  TGI: 0.0646 µM
[3]
  Activity: 50%
[4]
  GI50: 0.02 µM
[5]
  GI50: 0.1 µM
  LC50 (50% net cell death): 77.6 µM
[5]; read-out: pTGI (converted)
  TGI: 7.94 µM
[6]
  Activity: 0%
[7]
  Activity: Active
[8]
  GI50: 0.0263 µM
[8]; [38]
  CC50: 4.57 µM
[8]; read-out: pTGI (converted)
  TGI: 1.15 µM
[9]
  RatioGI50: 1
[10]
  GI50: 0.0282 µM
  LC50: 3.47 µM
[10]; read-out: pTGI (converted)
  TGI: 1.17 µM
[11]
  Activity: Active
[12]
  GI50: 0.0182 µM
  LC50: 0.501 µM
[12]; read-out: pTGI (converted)
  TGI: 0.049 µM
[13]
  GI50: 0.01 µM
  LC50: 75.9 µM
[13]; read-out: pTGI (converted)
  TGI: 2.04 µM
[14]
  GI50: 0.055 µM
  LC50 (50% net cell kill): 6.31 µM
[14]; read-out: pTGI (converted)
  TGI: 2.04 µM
[15]
  GI50: 0.0229 µM
  LC50 (50% net cell kill): 2.75 µM
[15]; read-out: pTGI (converted)
  TGI: 0.0708 µM
[16]
  GI50: 0.0479 µM
  LC50: > 100 µM
[16]; read-out: pTGI (converted)
  TGI: 4.57 µM
[17]
  Activity: 2.2%
[18]
  GI50: 0.0347 µM
[18]; [38]
  CC50: 5.13 µM
[18]; read-out: pTGI (converted)
  TGI: 1.12 µM
[19]
  GI50: 0.0363 µM
[19]; [38]
  CC50: 6.92 µM
[19]; read-out: pTGI (converted)
  TGI: 1.41 µM
[20]
  GI50: 0.0427 µM
  LC50 (50% net cell kill): > 100 µM
[20]; read-out: pTGI (converted)
  TGI: 3.39 µM
[21]
  GI50: 0.126 µM
  LC50 (50% net cell kill): 4.37 µM
[21]; read-out: pTGI (converted)
  TGI: 1.82 µM
[22]
  GI50: 0.0398 µM
  LC50: 4.47 µM
[22]; read-out: pTGI (converted)
  TGI: 1.32 µM
[23]
  GI50: 0.0513 µM
[23]; [38]
  CC50: > 100 µM
[23]; read-out: pTGI (converted)
  TGI: 2.69 µM
[24]
  Activity: 44.1%
[25]
  Activity: 1%
[26]
  GI50: 0.0389 µM
  LC50 (50% net cell kill): 8.51 µM
[26]; read-out: pTGI (converted)
  TGI: 1.62 µM
[27]
  Activity: 49.1%
[28]
  GI50: 0.13 µM
[29]
  GI50: 0.0214 µM
  LC50: 10 µM
[29]; read-out: pTGI (converted)
  TGI: 0.0575 µM
[30]
  CC50: 4.27 µM
[31]
  RatioGI50: 1
[32]
  GI50: 0.0912 µM
  LC50 (50% net cell kill): > 100 µM
[32]; read-out: pTGI (converted)
  TGI: 5.13 µM
[33]
  GI50: 0.0437 µM
[33]; [38]
  CC50: 5.01 µM
[33]; read-out: pTGI (converted)
  TGI: 1.51 µM
[34]
  GI50: 0.0417 µM
[34]; [38]
  CC50: 4.57 µM
[34]; read-out: pTGI (converted)
  TGI: 1.86 µM
[35]
  Activity: 55.2%
[36]
  Activity: 50.9%
[37]
  Activity: 43.1%
